How the values were obtained:
Rattus norvegicus [1] = assay: Cmax in fasted Sprague-Dawley rat plasma at 25 mg/kg, po after 6 hrs by LC/MS/MS analysis; format: ADME, organism-based; parameters: dose 25 mg/kg, route oral; conditions: in vivo
Method in brief: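 Male rats, 3 per treatment, fitted with jugular vein cannulae two days before dosing and fasted 12 h (water allowed). Compound given by gavage at 25 mg/kg, formulated at 2 mg/mL in 1:1 NMP:Solutol HS15 diluted with saline. Blood taken predose and at 5, 15, 30 min, 1, 3 and 6 h. Plasma quantified by LC/MS against an 8-point standard curve; Cmax calculated by standard methods.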

Hepatitis B virus [2] = assay: Antiviral activity against wild-type Hepatitis B virus infected in human HepG2 cells assessed as inhibition of HBsAg secretion by ELISA; format: functional, organism-based
Mus musculus [3] = assay: Acute toxicity in CL57BL/6 mouse assessed as effect on serum Ca2+ level at 25 mg/kg, iv administered as single dose after 24 hrs; format: organism-based; parameters: dose 25 mg/kg, route intravenous; conditions: in vivo
Method in brief: (§1)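 Female C57BL/6 mice, four per group, randomized, each given one tail-vein injection of a 2 mg/mL solution in 1:1 NMP:Solutol HS15 diluted with saline; a vehicle-only group served as control. Mice were watched for the first hour and sacrificed at 24 h with necropsy. Serum was collected and run on an automated chemistry and electrolyte analyser.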

Rattus norvegicus [4] = assay: Total body clearance in fasted Sprague-Dawley rat at 5 mg/kg, iv by LC/MS/MS analysis; format: ADME, organism-based; parameters: dose 5 mg/kg, route intravenous; conditions: in vivo
Method in brief: (§2)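 Male Sprague-Dawley rats, 3 per treatment, carried jugular cannulae and were fasted 12 h with water. Compound was formulated at 2 mg/mL in 1:1 NMP:Solutol HS15 diluted with saline. Dosing was 5 mg/kg iv or 25 mg/kg oral gavage. Blood was drawn predose and at 5, 15, 30 min, 1, 3 and 6 h. Plasma was quantified by LC-MS/MS against an 8-point standard curve.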

Mus musculus [5] = assay: Acute toxicity in CL57BL/6 mouse assessed as effect on serum phosphorus level at 25 mg/kg, iv administered as single dose after 24 hrs; format: organism-based; parameters: dose 25 mg/kg, route intravenous; conditions: in vivo; method in brief: as §1
Mus musculus [6] = assay: Acute toxicity in CL57BL/6 mouse assessed as effect on hemoglobin concentration at 25 mg/kg, iv administered as single dose after 24 hrs; format: organism-based; parameters: dose 25 mg/kg, route intravenous; conditions: in vivo
Method in brief: as §1, with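 “watched closely” for “watched”, “Whole blood” for “Serum”, “taken for complete blood counts” for “collected and run”, “haematology” for “chemistry and electrolyte”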

Mus musculus [7] = assay: Acute toxicity in CL57BL/6 mouse assessed as effect on red blood cells count at 25 mg/kg, iv administered as single dose after 24 hrs; format: organism-based; parameters: dose 25 mg/kg, route intravenous; conditions: in vivo
Method in brief: as §1, with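 “watched closely” for “watched”, “Whole blood” for “Serum”, “taken for complete blood counts” for “collected and run”, “haematology” for “chemistry and electrolyte”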

Mus musculus [8] = assay: Toxicity in HBV infected transgenic 1.3.32 mouse assessed as elevation in serum Na+ level at 7.9 to 25 mg/kg, po qd for 14 days; format: organism-based; parameters: dose 7.9-25 mg/kg, route oral; conditions: in vivo, 336 h
Method in brief: (§3)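 HBV-transgenic mice (strain 1.3.32), 10 per group, randomised; oral gavage once daily for 14 days at 25 or 7.9 mg/kg in NMP:Solutol HS15/saline vehicle; vehicle-only group. Weighed before the first dose and after 3 days; observed one hour after each dose. Tail-vein blood taken before dosing, at day 7 and at day 14 necropsy, each 3 h post-dose, for serum chemistry.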

Mus musculus [9] = assay: Acute toxicity in CL57BL/6 mouse assessed as effect on serum globulin level at 25 mg/kg, iv administered as single dose after 24 hrs; format: organism-based; parameters: dose 25 mg/kg, route intravenous; conditions: in vivo; method in brief: as §1
Mus musculus [10] = assay: Toxicity in HBV infected transgenic 1.3.32 mouse assessed as change in serum creatinine level at 7.9 to 25 mg/kg, po qd for 14 days; format: organism-based; parameters: dose 7.9-25 mg/kg, route oral; conditions: in vivo, 336 h; method in brief: as §3
Mus musculus [11] = assay: Toxicity in HBV infected transgenic 1.3.32 mouse assessed as mortality at 7.9 to 25 mg/kg, po qd for 14 days; format: organism-based; parameters: dose 7.9-25 mg/kg, route oral; conditions: in vivo, 336 h; method in brief: as §3
Rattus norvegicus [12] = assay: Volume of distribution at steady state in fasted Sprague-Dawley rat at 5 mg/kg, iv by LC/MS/MS analysis; format: ADME, organism-based; parameters: dose 5 mg/kg, route intravenous; conditions: in vivo; method in brief: as §2
Mus musculus [13] = assay: Acute toxicity in CL57BL/6 mouse assessed as weight loss at 25 mg/kg, iv administered as single dose after 24 hrs; format: organism-based; parameters: dose 25 mg/kg, route intravenous; conditions: in vivo
Method in brief: (§4)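 Female C57BL/6 mice, four per group, randomised; single tail-vein bolus in NMP:Solutol HS15 (1:1) diluted with saline to 2 mg/mL, injected within 10 min of preparation; vehicle-only group. Close observation for the first hour; sacrifice and necropsy at 24 h. Whole-blood complete blood counts and serum chemistry, including total bilirubin and total protein, were measured.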

Mus musculus [14] = assay: Acute toxicity in CL57BL/6 mouse assessed as effect on monocytes count at 25 mg/kg, iv administered as single dose after 24 hrs; format: organism-based; parameters: dose 25 mg/kg, route intravenous; conditions: in vivo
Method in brief: as §1, with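 “watched closely” for “watched”, “Whole blood” for “Serum”, “taken for complete blood counts” for “collected and run”, “haematology” for “chemistry and electrolyte”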

Mus musculus [15] = assay: Acute toxicity in CL57BL/6 mouse assessed as effect on serum creatinine level at 25 mg/kg, iv administered as single dose after 24 hrs; format: organism-based; parameters: dose 25 mg/kg, route intravenous; conditions: in vivo; method in brief: as §1
Rattus norvegicus [16] = assay: Oral bioavailability in fasted Sprague-Dawley rat at 25 mg/kg after 6 hrs by LC/MS/MS analysis; format: ADME, organism-based; conditions: in vivo; method in brief: as §2
Mus musculus [17] = assay: Toxicity in HBV infected transgenic 1.3.32 mouse assessed as change in serum globulin level at 7.9 to 25 mg/kg, po qd for 14 days; format: organism-based; parameters: dose 7.9-25 mg/kg, route oral; conditions: in vivo, 336 h; method in brief: as §3
Mus musculus [18] = assay: Toxicity in HBV infected transgenic 1.3.32 mouse assessed as change in serum K+ level at 7.9 to 25 mg/kg, po qd for 14 days; format: organism-based; parameters: dose 7.9-25 mg/kg, route oral; conditions: in vivo, 336 h; method in brief: as §3
Mus musculus [19] = assay: Toxicity in HBV infected transgenic 1.3.32 mouse assessed as change in serum alkaline phosphatase level at 7.9 to 25 mg/kg, po qd for 14 days; format: organism-based; parameters: dose 7.9-25 mg/kg, route oral; conditions: in vivo, 336 h; method in brief: as §3
Mus musculus [20] = assay: Acute toxicity in CL57BL/6 mouse assessed as effect on red cell distribution width at 25 mg/kg, iv administered as single dose after 24 hrs; format: organism-based; parameters: dose 25 mg/kg, route intravenous; conditions: in vivo
Method in brief: as §1, with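 “watched closely” for “watched”, “Whole blood” for “Serum”, “taken for complete blood counts” for “collected and run”, “haematology” for “chemistry and electrolyte”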

Mus musculus [21] = assay: Acute toxicity in CL57BL/6 mouse assessed as effect on serum total bilirubin level at 25 mg/kg, iv administered as single dose after 24 hrs; format: organism-based; parameters: dose 25 mg/kg, route intravenous; conditions: in vivo; method in brief: as §1
Mus musculus [22] = assay: Toxicity in HBV infected transgenic 1.3.32 mouse assessed as change in serum phosphorus level at 7.9 to 25 mg/kg, po qd for 14 days; format: organism-based; parameters: dose 7.9-25 mg/kg, route oral; conditions: in vivo, 336 h; method in brief: as §3
Mus musculus [23] = assay: Acute toxicity in CL57BL/6 mouse assessed as effect on hemoglobin at 25 mg/kg, iv administered as single dose after 24 hrs; format: organism-based; parameters: dose 25 mg/kg, route intravenous; conditions: in vivo
Method in brief: as §1, with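 “watched closely” for “watched”, “Whole blood” for “Serum”, “taken for complete blood counts” for “collected and run”, “haematology” for “chemistry and electrolyte”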

Mus musculus [24] = assay: Acute toxicity in CL57BL/6 mouse assessed as morbidity at 25 mg/kg, iv administered as single dose after 24 hrs; format: organism-based; parameters: dose 25 mg/kg, route intravenous; conditions: in vivo; method in brief: as §4
Mus musculus [25] = assay: Toxicity in HBV infected transgenic 1.3.32 mouse assessed as change in serum Ca2+ level at 7.9 to 25 mg/kg, po qd for 14 days; format: organism-based; parameters: dose 7.9-25 mg/kg, route oral; conditions: in vivo, 336 h; method in brief: as §3
Mus musculus [26] = assay: Acute toxicity in CL57BL/6 mouse assessed as effect on serum total protein level at 25 mg/kg, iv administered as single dose after 24 hrs; format: organism-based; parameters: dose 25 mg/kg, route intravenous; conditions: in vivo; method in brief: as §4
Mus musculus [27] = assay: Acute toxicity in CL57BL/6 mouse assessed as reduction in neutrophils count at 25 mg/kg, iv administered as single dose after 24 hrs; format: organism-based; parameters: dose 25 mg/kg, route intravenous; conditions: in vivo; method in brief: as §4
Mus musculus [28] = assay: Acute toxicity in CL57BL/6 mouse assessed as effect on mean corpuscular at 25 mg/kg, iv administered as single dose after 24 hrs; format: organism-based; parameters: dose 25 mg/kg, route intravenous; conditions: in vivo
Method in brief: as §1, with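 “watched closely” for “watched”, “Whole blood” for “Serum”, “taken for complete blood counts” for “collected and run”, “haematology” for “chemistry and electrolyte”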

Mus musculus [29] = assay: Toxicity in HBV infected transgenic 1.3.32 mouse assessed as change in serum albumin level at 7.9 to 25 mg/kg, po qd for 14 days; format: organism-based; parameters: dose 7.9-25 mg/kg, route oral; conditions: in vivo, 336 h; method in brief: as §3
Mus musculus [30] = assay: Acute toxicity in CL57BL/6 mouse assessed as effect on serum alkaline phosphatase level at 25 mg/kg, iv administered as single dose after 24 hrs; format: organism-based; parameters: dose 25 mg/kg, route intravenous; conditions: in vivo
Method in brief: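 Female C57BL/6 mice, four per group, randomized, each given one tail-vein injection of a 2 mg/mL solution in 1:1 NMP:Solutol HS15 diluted with saline; a vehicle-only group served as control. Serum was collected and run on an automated chemistry and electrolyte analyser.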

Hepatitis B virus [31] = assay: Antiviral activity against adefovir-resistant Hepatitis B virus harboring polymerase A529V mutant in human HepG2 cells assessed as inhibition of HBsAg secretion by ELISA; format: functional, organism-based

## Fc1cccc(Cl)c1C1CC(c2ccc(Cl)cc2)Nc2ncnn21 (racemic)
Rattus norvegicus [1]
  Cmax: 2437 ng/mL
Hepatitis B virus [2]
  EC50: 8.4 µM
Mus musculus [3]
  Activity: Non-toxic
Rattus norvegicus [4]
  CL: 12 mL/min/kg
Mus musculus [5]
  Activity: Non-toxic
Mus musculus [6]
  Activity: Non-toxic
Mus musculus [7]
  Activity: Non-toxic
Mus musculus [8]
  Activity: Toxic
Mus musculus [9]
  Activity: Non-toxic
Mus musculus [10]
  Activity: Non-toxic
Mus musculus [11]
  Activity: Non-toxic
Rattus norvegicus [12]
  Vdss: 1.6 L/kg
Mus musculus [13]
  Activity: Non-toxic
Mus musculus [14]
  Activity: Non-toxic
Mus musculus [15]
  Activity: Non-toxic
Rattus norvegicus [16]
  F: 31%
Mus musculus [17]
  Activity: Non-toxic
Mus musculus [18]
  Activity: Non-toxic
Mus musculus [19]
  Activity: Non-toxic
Mus musculus [20]
  Activity: Non-toxic
Mus musculus [21]
  Activity: Non-toxic
Mus musculus [22]
  Activity: Non-toxic
Mus musculus [23]
  Activity: Non-toxic
Mus musculus [24]
  Activity: Non-toxic
Mus musculus [25]
  Activity: Non-toxic
Mus musculus [26]
  Activity: Non-toxic
Mus musculus [27]
  Activity: Toxic
Mus musculus [28]
  Activity: Non-toxic
Mus musculus [29]
  Activity: Non-toxic
Mus musculus [30]
  Activity: Non-toxic
Hepatitis B virus [31]
  EC50: 5.8 µM

Source: ChEMBL document CHEMBL1811844, “Design, synthesis, and biological evaluation of triazolo-pyrimidine derivatives as novel inhibitors of hepatitis B virus surface antigen (HBsAg) secretion” (J Med Chem, 2011)
